In brackets after ≈: the same amount, converted by molar mass. Activity calls are given as the source filed them. The calls are words filed in the database; no cut-off is given here.
Columns and labels:
Vero = experiment: Cytotoxicity against african green monkey Vero cells; type: cell-based; conditions: Chlorocebus sabaeus
[1] = test system: Mycobacterium tuberculosis H37Rv; experiment: Inhibition of MmpL3 in clinical isolates of drug sensitive Mycobacterium tuberculosis H37Rv after 7 to 14 days by alamar blue assay
[2] = Oral bioavailability in BALB/c mouse at 100 mg/kg administered for 30 to 120 mins followed by Mycobacterium tuberculosis H37Rv addition to compound treated serum incubated for 7 days by alamar blue reagent based serum inhibition titration assay; type: ADME, organism-based; conditions: in vivo
In short: (§1)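 Six-week-old female BALB/c mice (20 g) given one oral dose as suspension in 0.5% CMC in water; isoniazid 10 mg/kg as positive control, vehicle as negative. Serum collected at 30, 60 and 120 min, pooled from three mice per time point, 2-fold serially diluted. 10^4 CFU H37Rv added per well, 7 days at 37 °C. alamarBlue added for 16−18 h, fluorescence read at Ex544/Em590 and plotted against serum titration.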

[3] = test system: Mycobacterium tuberculosis; experiment: Inhibition of MmpL3 in clinical isolates of drug sensitive Mycobacterium tuberculosis V4207 after 7 to 14 days by alamar blue assay
[4] = test system: Mycobacterium tuberculosis; experiment: Antimycobacterial activity against Mycobacterium tuberculosis H37Rv grown on serum isolated from 100 mg/kg, po treated BALB/c mouse for 30 to 120 mins assessed as reduction in bacterial growth followed by bacterial addition incubated for 7 days by alamar blue reagent based serum inhibition titration assay; type: functional, organism-based; in short: as §1
[5] = Selectivity index, ratio of IC50 for african green monkey Vero cells to MIC for clinical isolates of Mycobacterium tuberculosis; type: toxicity; conditions: read-out: Selectivity Index
[6] = biological target: T1, Nuclear receptor subfamily 1 group I member 3 (Homo sapiens, UniProt Q14994); experiment: Transactivation of CAR (unknown origin) assessed as upregulation of CYP2B6; type: ADME
T1 sequence (Q14994 whole entry): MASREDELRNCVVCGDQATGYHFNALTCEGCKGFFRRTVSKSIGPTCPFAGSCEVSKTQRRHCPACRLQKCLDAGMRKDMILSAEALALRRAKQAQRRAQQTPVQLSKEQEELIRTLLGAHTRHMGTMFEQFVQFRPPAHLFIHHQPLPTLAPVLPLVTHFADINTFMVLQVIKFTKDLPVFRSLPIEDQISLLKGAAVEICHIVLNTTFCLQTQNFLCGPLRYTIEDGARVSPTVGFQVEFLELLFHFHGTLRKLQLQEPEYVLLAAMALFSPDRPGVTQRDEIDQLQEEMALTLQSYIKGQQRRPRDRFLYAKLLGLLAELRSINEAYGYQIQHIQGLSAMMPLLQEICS
In short: (§2)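 Nuclear receptor reporter-gene induction assay, with reporters coupled to PXR, CAR or AhR. Compound was tested at 0.1–1, 3 and 8 μg/mL. Positive controls were rifampin for PXR, CITCO for CAR and 3-methylcholanthrene for AhR.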

[7] = Mean residence time (last) in BALB/c mouse lung at 100 mg/kg administered via oral gavage by LC-MS analysis; type: ADME, organism-based
In short: (§3)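 Female BALB/c mice (20 g), single oral gavage dose of 100 mg/kg. Cardiac blood and lungs taken at 0, 0.25, 0.5, 1, 2, 4, 8 and 24 h (n = 3 per time point). Plasma separated by centrifugation; lungs bead-beaten in water and supernatant recovered. Drug quantified by LC-MS/MS against an indole-2-carboxamide internal standard. Parameters derived by noncompartmental analysis.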

[8] = test system: Mycobacterium tuberculosis; experiment: Antimycobacterial activity against Mycobacterium tuberculosis H37Rv infected in BALB/c mouse model assessed as protection against mouse mortality at 12.5 to 100 mg/kg administered daily via oral gavage for 5 days per week measured after 14 to 28 days post dosage; type: functional, organism-based
[9] = Mean residence time (last) in BALB/c mouse plasma at 100 mg/kg administered via oral gavage by LC-MS analysis; type: ADME, organism-based; in short: as §3
[10] = AUClast in BALB/c mouse plasma at 100 mg/kg administered via oral gavage after 0.25 to 24 hrs by LC-MS analysis; type: ADME, organism-based; design: dose 100 mg/kg, time 0.25-24 hr, route oral; in short: as §3
[11] = test system: Mycobacterium tuberculosis; experiment: Antimycobacterial activity against Mycobacterium tuberculosis H37Rv infected in BALB/c mouse model assessed as reduction in CFU counts in lung at 200 mg/kg administered daily via oral gavage for 5 days per week measured after 28 days post dosage relative to control; type: functional
In short: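 Bactericidal-dose model in aerosol-infected BALB/c mice given 25, 50, 100 or 200 mg/kg orally in 0.5% carboxymethylcellulose in water for 4 weeks. Lung CFU compared with the count at treatment initiation; survival also recorded.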

[12] = AUClast in BALB/c mouse lung at 100 mg/kg administered via oral gavage after 0.25 to 24 hrs by LC-MS analysis; type: ADME, organism-based; conditions: in vivo; in short: as §3
[13] = Cmax in BALB/c mouse plasma at 100 mg/kg administered via oral gavage after 0.25 to 24 hrs by LC-MS analysis; type: ADME, organism-based; design: dose 100 mg/kg, route oral; in short: as §3
[14] = AUMClast in BALB/c mouse lung at 100 mg/kg administered via oral gavage after 0.25 to 24 hrs by LC-MS analysis; type: ADME, organism-based; conditions: in vivo; in short: as §3
[15] = Tmax in BALB/c mouse lung at 100 mg/kg administered via oral gavage after 0.25 to 24 hrs by LC-MS analysis; type: ADME, organism-based
In short: (§4)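 Female BALB/c mice (20 g) got a single 100 mg/kg oral gavage dose. Three animals were sacrificed per time point at 0, 0.25, 0.5, 1, 2, 4, 8 and 24 h. Cardiac blood was spun at 12 000g, 4 °C for plasma. Lungs were bead-beaten in water and the supernatant taken. Both matrices were quantified by LC-MS/MS with an indole-2-carboxamide internal standard. Parameters came from noncompartmental analysis.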

[16] = Oral bioavailability in BALB/c mouse at 100 mg/kg administered as single dose for 30 to 120 mins followed by Mycobacterium tuberculosis H37Rv addition to compound treated serum incubated for 7 days by alamar blue reagent based serum inhibition titration assay; type: ADME, organism-based; conditions: in vivo; in short: as §1
[17] = Tmax in BALB/c mouse plasma at 100 mg/kg administered via oral gavage after 0.25 to 24 hrs by LC-MS analysis; type: ADME, organism-based; in short: as §4
[18] = AUMClast in BALB/c mouse plasma at 100 mg/kg administered via oral gavage after 0.25 to 24 hrs by LC-MS analysis; type: ADME, organism-based; conditions: in vivo; in short: as §3
[19] = Cmax in BALB/c mouse lung at 100 mg/kg administered via oral gavage after 0.25 to 24 hrs by LC-MS analysis; type: ADME, organism-based; design: dose 100 mg/kg, route oral; in short: as §3
[20] = test system: Mycobacterium tuberculosis; experiment: Antimycobacterial activity against Mycobacterium tuberculosis H37Rv infected in BALB/c mouse model assessed as reduction in CFU counts in lung at 100 mg/kg administered daily via oral gavage for 5 days per week measured after 14 days post dosage relative to control; type: functional
In short: (§5)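 Female BALB/c mice, 4-6 weeks old, aerosol-infected with H37Rv (about 10^3 CFU); five mice taken on day 1 for lung implantation CFU. From day 1, 12.5, 25, 50 or 100 mg/kg in 0.5% carboxymethylcellulose by daily oral gavage, 5 days/week. Ethambutol 100 mg/kg as positive control, untreated infected mice as negative, 5 mice per group. Lung homogenates plated on 7H11 selective agar on days 14 and 28.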

[21] = test system: Mycobacterium tuberculosis; experiment: Antimycobacterial activity against Mycobacterium tuberculosis H37Rv grown on serum of 100 mg/kg, po treated BALB/c mouse for 30 to 120 mins assessed as reduction in bacterial growth followed by bacterial addition incubated for 7 days by alamar blue reagent based serum inhibition titration assay; type: functional, organism-based; in short: as §1
[22] = test system: Mycobacterium tuberculosis; experiment: Antimycobacterial activity against Mycobacterium tuberculosis H37Rv infected in BALB/c mouse model assessed as reduction in CFU counts in lung at 100 mg/kg administered daily via oral gavage for 5 days per week measured after 28 days post dosage relative to control; type: functional; in short: as §5
[23] = test system: Mycobacterium tuberculosis; experiment: Antimycobacterial activity against Mycobacterium tuberculosis H37Rv grown on serum isolated from 10 mg/kg, po treated BALB/c mouse for 30 to 120 mins assessed as reduction in bacterial growth followed by bacterial addition incubated for 7 days by alamar blue reagent based serum inhibition titration assay; type: functional, organism-based; in short: as §1
[24] = Oral bioavailability in BALB/c mouse at 10 mg/kg administered for 30 to 120 mins followed by Mycobacterium tuberculosis H37Rv addition to compound treated serum incubated for 7 days by alamar blue reagent based serum inhibition titration assay; type: ADME, organism-based; conditions: in vivo; in short: as §1
[25] = biological target: T2, Aryl hydrocarbon receptor (Homo sapiens, UniProt P35869); experiment: Transactivation of AhR (unknown origin) assessed as upregulation of CYP1A2; type: ADME; in short: as §2
T2 sequence (P35869 whole entry): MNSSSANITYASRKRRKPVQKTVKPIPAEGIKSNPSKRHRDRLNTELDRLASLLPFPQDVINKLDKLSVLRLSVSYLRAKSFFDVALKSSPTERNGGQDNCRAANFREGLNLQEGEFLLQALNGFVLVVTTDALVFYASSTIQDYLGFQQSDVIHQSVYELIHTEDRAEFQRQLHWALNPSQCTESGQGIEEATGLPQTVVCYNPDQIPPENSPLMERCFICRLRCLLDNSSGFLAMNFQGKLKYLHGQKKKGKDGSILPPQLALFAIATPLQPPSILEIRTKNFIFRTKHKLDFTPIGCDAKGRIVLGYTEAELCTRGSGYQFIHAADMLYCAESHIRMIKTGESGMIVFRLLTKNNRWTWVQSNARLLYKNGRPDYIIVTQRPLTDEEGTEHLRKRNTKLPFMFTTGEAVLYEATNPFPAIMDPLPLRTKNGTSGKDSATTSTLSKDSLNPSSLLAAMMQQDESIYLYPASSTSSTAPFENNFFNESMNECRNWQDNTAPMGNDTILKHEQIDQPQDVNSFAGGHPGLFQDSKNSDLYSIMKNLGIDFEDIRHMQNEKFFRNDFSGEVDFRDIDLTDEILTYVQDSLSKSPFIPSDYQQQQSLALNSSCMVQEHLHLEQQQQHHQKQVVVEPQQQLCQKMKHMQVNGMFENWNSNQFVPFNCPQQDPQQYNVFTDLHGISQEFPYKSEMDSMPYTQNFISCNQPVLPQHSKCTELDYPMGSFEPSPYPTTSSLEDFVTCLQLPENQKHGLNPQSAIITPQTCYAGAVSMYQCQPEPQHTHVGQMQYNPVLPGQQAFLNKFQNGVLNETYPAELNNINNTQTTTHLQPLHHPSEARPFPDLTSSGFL

[26] = Mutagenicity in Salmonella typhimurium TA98 assessed as increase in ratio of revertant colonies in presence of S9 liver fraction relative to control; type: toxicity, subcellular; conditions: salmonella enterica subsp. enterica serovar typhimurium

SMILES: O=C(NC1CCCCCCC1)c1cc2c(Cl)cc(Cl)cc2[nH]1
- IC50 (Vero): 23.5 to 47 µM
- MIC90 [1]: 11 nM (≈ 3.73 ng/mL)
- Drug uptake [2]: Active
- MIC [3]: 11 µM (≈ 3730 ng/mL)
- Activity [4]: Active
- selectivity ratio [5]: 2140 to 4270

SMILES: Clc1ccc(-c2nc3sccn3c2/C=N/OCc2ccc(Cl)c(Cl)c2)cc1
- Activity [6]: Active

SMILES: CC1(C)CCC(NC(=O)c2cc3c(Cl)cc(Cl)cc3[nH]2)CC1
- MRT last [7]: 8.3 h
- Activity [8]: Active
- MRT last [9]: 6.47 h
- AUC(0-t) [10]: 5620 ng·h/mL
- Activity [11]: inactive
- AUClast [12]: 18.1 µg·h/g
- Cmax [13]: 670 ng/mL
- AUMClast [14]: 150 hr2.ug/g
- Tmax [15]: 2 h
- Drug uptake [16]: Active
- Tmax [17]: 2 h
- AUMClast [18]: 36.4 hr.hr.ug/ml
- Cmax [19]: 1300 ng/g
- Activity [20]: 0.45 log10CFU
- Activity [21]: Active
- Activity [22]: 1.08 log10CFU

SMILES: NNC(=O)c1ccncc1 [ISONIAZID]
- Activity [23]: Active
- Drug uptake [24]: Active
- MIC90 [1]: 290 nM (≈ 39.8 ng/mL)

SMILES: O=C(NC1CCC2(CCCCC2)CC1)c1cc2c(F)cc(F)cc2[nH]1
- MIC90 [1]: 3 nM (≈ 1.04 ng/mL)
- Drug uptake [16]: Not Active
- Activity [21]: inactive

SMILES: O=C(NC12CC3CC(CC(C3)C1)C2)c1cc2c(Cl)cc(Cl)cc2[nH]1
- MIC90 [1]: 11 nM (≈ 4 ng/mL)
- Drug uptake [16]: Not Active
- Activity [21]: inactive

SMILES: Cc1ccc2cc3c(ccc4ccccc43)c3c2c1CC3 [3-METHYLCHOLANTHRENE]
- Activity [25]: Active

SMILES: C[C@@H]1[C@H]2C[C@@H](C[C@H]1NC(=O)c1cc3c(Cl)cc(Cl)cc3[nH]1)C2(C)C
- IC50 (Vero): 43.8 µM
- MIC90 [1]: 21 nM (≈ 7.67 ng/mL)
- Drug uptake [2]: Active
- MIC [3]: 43 µM (≈ 15700 ng/mL)
- Activity [4]: Active
- selectivity ratio [5]: 2080

SMILES: O=C(NC1CCC2(CCCCC2)CC1)c1cc2c(Cl)cc(Cl)cc2[nH]1
- MIC90 [1]: 5 nM (≈ 1.9 ng/mL)
- Drug uptake [16]: Not Active
- Activity [21]: inactive

SMILES: Nc1ccc2cc3ccccc3cc2c1 [2-AMINOANTHRACENE]
- fold change (FC) [26]: 173
